pIC50: −log10 of the molar value. Values after ≈ are worked out from the molar mass of the structure shown. Active and inactive are the calls of the source. The rule behind the calls is not given here.
Experiments:
Homo sapiens = organism: Homo sapiens; assay: Displacement of F-NEO from human rRNA A-site at 0.1 uM by fluorescence assay
Method in brief: (§1)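 Single-point competitive screen: compound at 0.1 μM added to 0.1 μM F-NEO:A-site RNA complex. Displacement read as emission increase over complex alone (ΔF), expressed as % of fluorescence of 0.1 μM F-NEO. Buffer 10 mM HEPES, 50 mM NaCl, 0.4 mM EDTA, pH 7.0; at least duplicates.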

Escherichia coli [1] = assay: Displacement of F-NEO from Escherichia coli rRNA A-site at 0.1 uM by fluorescence assay; method in brief: as §1
Staphylococcus aureus [2] = assay: Activity at Staphylococcus aureus APH(2'')-1a at 100 uM in presence of […] by […] relative to NEO
Escherichia coli [3] = assay: Activity at Escherichia coli AAC(3)-4 at 100 uM in presence of AcCoA by Ellmans method relative to NEO
Method in brief: (§2)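 Acetylation followed by Ellman's method at 412 nm, 2 mM DTNB, 100 μM compound, 25 °C, triplicate, rates normalized to NEO. AcCoA 500 μM for Eis, 150 μM for AAC(3)-IV; enzyme 0.5 μM for Eis, 0.125 μM for AAC(3)-IV; 50 mM buffer.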

[4] = system: Mycobacterium tuberculosis; assay: Activity at Mycobacterium tuberculosis AAC(2')-1c at 100 uM in presence of AcCoA by Ellmans method relative to NEO
Method in brief: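 N-acetylation by AAC(2')-Ic (0.125 μM enzyme) of 100 μM compound with 150 μM AcCoA and 2 mM DTNB in 100 mM buffer, 25 °C. Thiol release followed at 412 nm (ε = 14,150 M⁻¹cm⁻¹). Rates normalized to neomycin B, triplicate.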

[5] = system: Staphylococcus epidermidis; assay: Antibacterial activity against Staphylococcus epidermidis ATCC 12228 after 16 to 20 hrs by MTT assay; type: functional
Method in brief: (§3)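 Strains grown in LB 24 h at 37 °C, 250 rpm; overnight culture diluted 1:1000, grown 4 h, diluted 1:1000 again and added to microplates. Incubation 16–20 h at 37 °C; growth read visually and with MTT (1 mg/mL).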

[6] = Displacement of F-NEO from human rRNA A-site by fluorescence assay
Staphylococcus aureus [7] = assay: Antibacterial activity against Staphylococcus aureus ATCC 25923 after 16 to 20 hrs by MTT assay; type: functional; method in brief: as §3
[8] = Activity at Eis (unknown origin) at 100 uM in presence of AcCoA by Ellmans method relative to NEO; method in brief: as §2
[9] = Activity at APH(3')-1a (unknown origin) at 100 uM in presence of […] by […] relative to NEO
[10] = Displacement of F-NEO from Escherichia coli rRNA A-site by fluorescence assay
[11] = Selectivity factor, ratio of IC50 for human rRNA A-site to IC50 for Escherichia coli rRNA A-site
Method in brief: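 Ratio from F-NEO displacement titrations, 0.002–2.0 μM compound against 0.1 μM F-NEO:A-site complex (485/535 nm). Measured IC50 stands in for the unmeasurable competition constants in Kd(human)/Kd(E. coli) = 5.75 × K(E. coli)/K(human). Buffer 10 mM HEPES, 50 mM NaCl, 0.4 mM EDTA, pH 7.0.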

Bacillus cereus = assay: Antibacterial activity against Bacillus cereus ATCC 11778 after 16 to 20 hrs by MTT assay; type: functional; method in brief: as §3
Staphylococcus aureus [12] = assay: Activity at Staphylococcus aureus AAC(6')-1e/APH(2'')-1a in presence of AcCoA by Ellmans method relative to NEO

Compound | Activity (Homo sapiens) | Activity (Escherichia coli [1]) | Activity (Staphylococcus aureus [2]) | Activity (Escherichia coli [3]) | Activity [4] | MIC [5] [µM] | pIC50 [6] | MIC (Staphylococcus aureus [7]) [µM] | Activity [8] | Activity [9] | pIC50 [10] | Ratio IC50 [11] | MIC (Bacillus cereus) [µM] | Activity (Staphylococcus aureus [12])
N=C(N)NCCC[C@H](N)C(=O)NCCCn1cc(-c2cccc(-c3cn(CCCNC(=O)[C@@H](N)CCCNC(=N)N)nn3)c2)nn1 | inactive | inactive |  |  |  |  |  |  |  |  |  |  |  | 
N=C(N)NCCC[C@H](NC(=O)CCCCCNC(=O)c1cc(-c2cn(C[C@@H]3O[C@H](O[C@H]4[C@H](O)[C@@H](N)C[C@@H](N)[C@@H]4O[C@H]4O[C@H](CN)[C@@H](O)[C@H](O)[C@H]4N)[C@@H](O)[C@H]3O[C@H]3O[C@@H](CN)[C@@H](O)[C@H](O)[C@H]3N)nn2)cc(-c2cn(C[C@H]3O[C@@H](O[C@@H]4[C@@H](O)[C@H](N)C[C@H](N)[C@H]4O[C@@H]4O[C@@H](CN)[C@H](O)[C@@H](O)[C@@H]4N)[C@H](O)[C@@H]3O[C@@H]3O[C@H](CN)[C@H](O)[C@@H](O)[C@@H]3N)nn2)c1)C(N)=O (stereo in doubt) |  |  | inactive | Active | inactive | > 50 | 4.17 | > 50 | inactive | inactive | 4.27 | 7.2 | 1.6 (≈ 2.75 µg/mL) | inactive
N=C(N)NCCC[C@H](NC(=O)CCNC(=O)c1cc(-c2cn(C[C@@H]3O[C@H](O[C@H]4[C@H](O)[C@@H](N)C[C@@H](N)[C@@H]4O[C@H]4O[C@H](CN)[C@@H](O)[C@H](O)[C@H]4N)[C@@H](O)[C@H]3O[C@H]3O[C@@H](CN)[C@@H](O)[C@H](O)[C@H]3N)nn2)cc(-c2cn(C[C@H]3O[C@@H](O[C@@H]4[C@@H](O)[C@H](N)C[C@H](N)[C@H]4O[C@@H]4O[C@@H](CN)[C@H](O)[C@@H](O)[C@@H]4N)[C@H](O)[C@@H]3O[C@@H]3O[C@H](CN)[C@H](O)[C@@H](O)[C@@H]3N)nn2)c1)C(N)=O (stereo in doubt) |  |  | inactive | Active | inactive | 50 (≈ 83.8 µg/mL) | 4.24 | 50 (≈ 83.8 µg/mL) | inactive | inactive | 4.15 | 4.7 | 0.8 (≈ 1.34 µg/mL) | inactive

— ChEMBL document CHEMBL3785055, “Arginine-linked neomycin B dimers: synthesis, rRNA binding, and resistance enzyme activity” (Medchemcomm, 2016)
